Data: article PMC2849726 (Journal of medicinal chemistry, 2010)
≈ marks a conversion by molar mass, not a printed value. Entries after “also recorded” stand apart in the source; their conditions may differ.

What was measured:
[1] = system: ZR-75-1 (estrogen receptor positive, HER2 over-expressing luminal-like breast cancer); assay: Cell growth inhibition assay; assay type: cell-based, human; conditions: for IC50: Homo sapiens, ZR-75-1, read-out: IC50 against the ZR-75-1 cell lines
Outline: (§1)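 Cells were grown in RPMI-1640 with 10% FBS and antibiotics at 37 °C in 5% CO2. Freshly trypsinized cells were seeded and test compound added from DMSO-diluted stock, then incubated 72 h after attachment. Cells were fixed with 10% TCA and stained 10 min with 0.4% SRB in 1% HOAc. Bound dye was dissolved in 10 mM trizma base and A515 read. ED50 is the concentration giving 50% reduction in net protein increase versus control, averaged over at least three independent determinations.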

PC-3 xenograft = assay: Antitumor activity in vivo, PC-3 xenograft; set-up: species or system SCID mice; conditions: 10 mg/kg i.p. qod to end
Outline: (§2)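 Human tumour cells were grown in RPMI 1640 with 10% heat-inactivated FBS, 2 mM glutamine and antibiotics, harvested in log phase and resuspended in PBS at 5 × 10^7 cells/mL. 1 × 10^7 cells were given s.c. in the right flank. Test compound was dosed i.p. at 10 mg/kg qod to end in 4% benzyl alcohol/6% cremophor/90% D5W. Controls were vehicle i.p. qod and paclitaxel 20 mg/kg i.p. q4d × 5. Caliper tumour volume = w²×l/2. %TGD was calculated from mean time to endpoint, with logrank P ≤ 0.05. At least five animals per group.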

MDA-MB-231 xenograft = assay: Antitumor activity in vivo, MDA-MB-231 xenograft; set-up: species or system SCID mice; conditions: 10 mg/kg i.p. qod to end
Outline: as §2

[2] = system: human breast cancer cell lines; assay: Cell line panel; assay type: cell-based; conditions: total 29 cell lines, unpublished data
AKT1 = AKT1 (Homo sapiens, UniProt P31749); assay: Kinases inhibition assay, AKT1; assay type: biochemical; conditions: preliminary, Table 3 in supporting information
[3] = system: MCF-7 (estrogen receptor positive luminal-like breast cancer); conditions: cited from earlier work
CK2α1 = CK2α1 (Homo sapiens, UniProt P68400); assay: Kinases inhibition assay, CK2α1; assay type: biochemical; conditions: preliminary, Table 3 in supporting information
[4] = system: mammary gland side branching; assay: Preliminary in vivo evaluation, mammary gland side branching; conditions: BRCA1/p53 and wild-type mice, unpublished data
ZR-75-1 xenograft = assay: Antitumor activity in vivo, ZR-75-1 xenograft; set-up: species or system SCID mice; conditions: 10 mg/kg i.p. qod to end
Outline: as §2

ABL = ABL (Homo sapiens, UniProt P00519); assay: Kinases inhibition assay, ABL; assay type: biochemical; conditions: preliminary, Table 3 in supporting information
[5] = system: SK-BR-3 (estrogen receptor negative, HER2 over-expressing luminal-like breast cancer); conditions: cited from earlier work
[6] = system: ER+ and HER2++ breast cancer cells; conditions: more selective than TAM; cited from earlier work
[7] = system: MCF-7 (estrogen receptor positive luminal-like breast cancer); assay: Cell growth inhibition assay; assay type: cell-based, human
Outline: as §1

[8] = system: SK-BR-3 (estrogen receptor negative, HER2 over-expressing luminal-like breast cancer); assay: Cell growth inhibition assay; assay type: cell-based, human
Outline: as §1

Sequence of ABL (P00519 whole entry, species assumed): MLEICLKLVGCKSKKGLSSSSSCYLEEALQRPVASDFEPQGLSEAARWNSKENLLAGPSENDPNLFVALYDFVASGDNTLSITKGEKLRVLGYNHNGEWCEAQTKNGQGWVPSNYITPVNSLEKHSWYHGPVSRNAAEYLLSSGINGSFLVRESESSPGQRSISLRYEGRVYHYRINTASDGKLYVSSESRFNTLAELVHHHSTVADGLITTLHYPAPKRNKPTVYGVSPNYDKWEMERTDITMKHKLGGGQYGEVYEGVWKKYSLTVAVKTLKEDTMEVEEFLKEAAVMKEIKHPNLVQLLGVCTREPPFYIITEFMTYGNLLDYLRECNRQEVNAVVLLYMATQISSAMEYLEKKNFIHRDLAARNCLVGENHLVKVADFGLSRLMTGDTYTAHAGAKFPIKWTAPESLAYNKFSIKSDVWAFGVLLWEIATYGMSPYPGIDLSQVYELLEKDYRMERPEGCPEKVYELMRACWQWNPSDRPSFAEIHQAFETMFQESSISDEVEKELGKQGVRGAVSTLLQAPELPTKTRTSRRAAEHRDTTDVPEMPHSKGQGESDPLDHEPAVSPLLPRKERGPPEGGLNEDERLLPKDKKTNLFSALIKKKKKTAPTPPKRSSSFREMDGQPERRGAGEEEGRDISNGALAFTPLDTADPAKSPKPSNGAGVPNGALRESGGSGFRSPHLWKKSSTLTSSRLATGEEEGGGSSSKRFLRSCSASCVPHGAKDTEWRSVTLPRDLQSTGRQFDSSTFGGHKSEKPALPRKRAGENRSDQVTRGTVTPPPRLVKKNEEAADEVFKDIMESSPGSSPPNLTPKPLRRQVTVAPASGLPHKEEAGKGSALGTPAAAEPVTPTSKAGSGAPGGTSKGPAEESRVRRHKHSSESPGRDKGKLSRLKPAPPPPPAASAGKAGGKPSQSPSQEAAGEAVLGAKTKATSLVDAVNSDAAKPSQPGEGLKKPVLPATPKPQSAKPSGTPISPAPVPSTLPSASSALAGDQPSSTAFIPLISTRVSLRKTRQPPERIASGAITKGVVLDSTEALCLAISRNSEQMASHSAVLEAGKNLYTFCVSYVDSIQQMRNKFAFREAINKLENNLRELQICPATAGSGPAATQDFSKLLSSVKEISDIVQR
Sequence of CK2α1 (P68400 whole entry): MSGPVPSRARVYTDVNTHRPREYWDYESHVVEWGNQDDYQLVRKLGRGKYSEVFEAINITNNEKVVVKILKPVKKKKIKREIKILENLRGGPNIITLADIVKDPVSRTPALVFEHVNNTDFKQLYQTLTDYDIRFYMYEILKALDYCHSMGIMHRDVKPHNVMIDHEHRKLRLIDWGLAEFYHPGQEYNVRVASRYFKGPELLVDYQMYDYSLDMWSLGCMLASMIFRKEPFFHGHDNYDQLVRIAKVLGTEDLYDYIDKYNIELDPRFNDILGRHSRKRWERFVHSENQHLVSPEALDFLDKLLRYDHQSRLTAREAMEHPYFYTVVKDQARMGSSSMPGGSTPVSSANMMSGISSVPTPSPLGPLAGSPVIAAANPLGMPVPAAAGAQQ
Sequence of AKT1 (P31749 whole entry, species assumed): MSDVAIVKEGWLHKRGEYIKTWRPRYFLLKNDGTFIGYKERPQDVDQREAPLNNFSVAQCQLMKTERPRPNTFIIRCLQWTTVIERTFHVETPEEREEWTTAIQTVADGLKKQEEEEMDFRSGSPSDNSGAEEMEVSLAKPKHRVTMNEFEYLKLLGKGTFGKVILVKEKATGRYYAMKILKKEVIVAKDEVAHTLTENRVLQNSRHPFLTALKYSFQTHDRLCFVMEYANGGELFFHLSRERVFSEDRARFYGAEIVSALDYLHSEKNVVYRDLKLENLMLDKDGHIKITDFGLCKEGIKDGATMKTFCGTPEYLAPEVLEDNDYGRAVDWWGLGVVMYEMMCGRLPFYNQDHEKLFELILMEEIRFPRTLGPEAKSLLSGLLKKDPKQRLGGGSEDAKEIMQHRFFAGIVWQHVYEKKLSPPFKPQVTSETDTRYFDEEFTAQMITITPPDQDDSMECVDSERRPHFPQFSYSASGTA

For `Cc1coc2c1c(=O)oc1c3cccc(C(C)C)c3ccc21` [Compound 19, 6-Isopropyl-1-methyl-11H-benzo[h]furo[3,2-c]chromen-11-one], the ZR-75-1/SK-BR-3 selectivity ratio [1] was “tenfold” and the IC50 [1] was 0.3 µg/mL (≈ 1.03 µM).
`COc1cccc2c1ccc1c3occ(C)c3c(=O)oc21` [Compound 21, 6-Methoxy-1-methyl-11H-benzo[h]furo[3,2-c]chromen-11-one] showed a ZR-75-1/MCF-7 selectivity ratio ([1]; more active against ZR-75-1 than MCF-7) of 23 fold.
With `CCc1cccc2c1ccc1c3occ(C)c3c(=O)oc21` [Compound 2] the “effect on PC-3 xenograft (in words)” value (PC-3 xenograft) was “no effect”, the “effect on MDA-MB-231 xenograft (in words)” value (MDA-MB-231 xenograft) was “no effect” and the “share of human breast cancer cell lines against which effective” value [2] was “approximately 40%”. The “suppression of AKT1 (in words)” value (AKT1) was “significantly suppressed”, the “activity relative to 1 against MCF-7” value [3] was “about twice as active” and the “suppression of CK2α1 (in words)” value (CK2α1) was “significantly suppressed”. For the same compound, the “mammary gland side branching (in words)” value [4] was “dramatically reduced”, the “ZR-75-1 tumor xenograft growth (in words)” value (ZR-75-1 xenograft) was “potent activity; also recorded: significant reduction in growth” and the “suppression of ABL (in words)” value (ABL) was “significantly suppressed”. For the same compound, the “activity relative to 1 against SK-BR-3” value [5] was “about twice as active”.
In the case of `Cc1cccc2c1ccc1c3occ(C)c3c(=O)oc21` [Compound 1, Neo-tanshinlactone], the “selectivity relative to TAM” value [6] is listed as 20 fold.
With `CCc1cccc2c1ccc1c3oc(C)cc3c(=O)oc21` [Compound 51, 6-Ethyl-2-methyl-11H-benzo[h]furo[3,2-c]chromen-11-one] the “activity against MCF-7 (in words)” value [7] was “completely inactive”.
In the case of `Cc1coc2c1c(=O)oc1c3cccc(C(C)Br)c3ccc21` (stereo not drawn) [Compound 24, 6-(1-Bromoethyl)-1-methyl-11H-benzo[h]furo[3,2-c]chromen-11-one], the “potency relative to 1 against ZR-75-1” value [1] is reported as “two- to three-fold more potent than 1” and the “potency relative to 1 against SK-BR-3” value [8] is reported as “two- to three-fold more potent than 1”.
For `Cc1ccc2c(=O)oc3c4ccccc4ccc3c2c1` [Compound 58, 9-Methyl-6H-dibenzo[c,h]chromen-6-one], the “anti-breast cancer activity (in words)” value ([8]; only SK-BR-3 tested) was “inactive”.
In the case of `CCCc1cccc2c1ccc1c3occ(C)c3c(=O)oc21` [Compound 20, 1-Methyl-6-propyl-11H-benzo[h]furo[3,2-c]chromen-11-one], the ZR-75-1/SK-BR-3 selectivity ratio [1] is reported as “threefold”, the IC50 [1] is reported as 0.2 µg/mL (≈ 0.684 µM) and the SK-BR-3/MCF-7 selectivity ratio [8] is reported as “approximately 12 fold”.
